Data from ChEMBL document CHEMBL3091303, “1,3-Dialkyl-substituted tetrahydropyrimido[1,2-f]purine-2,4-diones as multiple target drugs for the potential treatment of neurodegenerative diseases” (Bioorg Med Chem, 2013).

Assays:
[1] = target: T1, Adenosine receptor A3 (Homo sapiens) (UniProt P0DMS8); test: Displacement of [3H]PSB-11 from human adenosine A3 receptor expressed in CHO cells relative to control; format: cell-based; design: concentration or dose not given beside the values; settings: concentration not given here
T1 sequence (whole entry): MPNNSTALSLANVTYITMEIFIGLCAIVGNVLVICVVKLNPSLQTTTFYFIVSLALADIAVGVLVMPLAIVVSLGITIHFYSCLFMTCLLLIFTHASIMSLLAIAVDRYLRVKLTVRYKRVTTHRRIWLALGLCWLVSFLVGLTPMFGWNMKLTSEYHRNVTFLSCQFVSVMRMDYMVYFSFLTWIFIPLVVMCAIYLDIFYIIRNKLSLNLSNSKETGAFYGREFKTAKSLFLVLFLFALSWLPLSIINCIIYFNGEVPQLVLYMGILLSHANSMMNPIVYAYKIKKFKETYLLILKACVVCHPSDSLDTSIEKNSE

Adenosine receptor A3 = target: T2, Adenosine receptor A3 (Homo sapiens, UniProt P0DMS8); test: Displacement of [3H]PSB-11 from human adenosine A3 receptor expressed in CHO cells; format: cell-based
T2 sequence (P0DMS8 whole entry): T1 sequence (whole entry)

[2] = target: T3, Amine oxidase [flavin-containing] B (Homo sapiens, UniProt P27338); test: Inhibition of human MAO-B
T3 sequence (P27338 whole entry): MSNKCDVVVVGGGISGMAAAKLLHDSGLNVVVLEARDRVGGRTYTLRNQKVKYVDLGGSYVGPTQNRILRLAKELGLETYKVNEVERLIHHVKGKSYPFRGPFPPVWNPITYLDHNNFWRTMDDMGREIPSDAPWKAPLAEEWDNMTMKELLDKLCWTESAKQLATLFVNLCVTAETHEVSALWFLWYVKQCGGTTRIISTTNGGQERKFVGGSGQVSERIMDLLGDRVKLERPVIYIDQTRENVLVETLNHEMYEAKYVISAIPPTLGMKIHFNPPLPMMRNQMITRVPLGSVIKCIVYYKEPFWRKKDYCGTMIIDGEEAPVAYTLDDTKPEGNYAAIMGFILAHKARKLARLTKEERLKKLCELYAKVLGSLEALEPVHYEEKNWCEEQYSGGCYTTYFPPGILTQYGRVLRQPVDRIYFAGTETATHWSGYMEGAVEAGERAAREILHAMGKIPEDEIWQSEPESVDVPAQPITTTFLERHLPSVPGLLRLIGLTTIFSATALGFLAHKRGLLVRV

Adenosine receptor A2b = target: T4, Adenosine receptor A2b (Homo sapiens, UniProt P29275); test: Displacement of [3H]PSB-603 from human adenosine A2B receptor
T4 sequence (P29275 whole entry): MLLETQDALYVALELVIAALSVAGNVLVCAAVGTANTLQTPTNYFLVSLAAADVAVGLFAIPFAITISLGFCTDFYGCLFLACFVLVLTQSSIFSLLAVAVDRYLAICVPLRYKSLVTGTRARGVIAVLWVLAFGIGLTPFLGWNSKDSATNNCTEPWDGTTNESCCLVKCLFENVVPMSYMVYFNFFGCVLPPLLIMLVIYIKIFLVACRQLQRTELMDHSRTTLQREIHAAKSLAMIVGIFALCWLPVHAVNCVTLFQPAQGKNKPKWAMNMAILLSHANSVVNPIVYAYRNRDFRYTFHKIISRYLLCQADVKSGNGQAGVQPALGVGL

Adenosine receptor A1 [3] = target: T5, Adenosine receptor A1 (Homo sapiens, UniProt P30542); test: Displacement of [3H]CCPA from human adenosine A1 receptor expressed in CHO cells; format: cell-based
T5 sequence (P30542 whole entry): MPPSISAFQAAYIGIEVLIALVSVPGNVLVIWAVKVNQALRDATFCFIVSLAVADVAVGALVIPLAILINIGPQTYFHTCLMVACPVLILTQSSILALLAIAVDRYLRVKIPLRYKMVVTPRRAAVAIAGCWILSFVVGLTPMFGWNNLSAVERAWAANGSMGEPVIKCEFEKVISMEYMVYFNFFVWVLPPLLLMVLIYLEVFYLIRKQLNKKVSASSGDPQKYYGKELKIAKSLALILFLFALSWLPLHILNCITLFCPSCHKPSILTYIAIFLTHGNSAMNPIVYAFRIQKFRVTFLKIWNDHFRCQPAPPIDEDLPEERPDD
Outline: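 Radioligand binding to human receptors recombinantly expressed in Chinese hamster ovary (CHO) cells. Results are Ki, or % inhibition of radioligand binding at the indicated concentration.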

[4] = target: T6, Amine oxidase [flavin-containing] A (Homo sapiens, UniProt P21397); test: Inhibition of human MAO-A
T6 sequence (P21397 whole entry): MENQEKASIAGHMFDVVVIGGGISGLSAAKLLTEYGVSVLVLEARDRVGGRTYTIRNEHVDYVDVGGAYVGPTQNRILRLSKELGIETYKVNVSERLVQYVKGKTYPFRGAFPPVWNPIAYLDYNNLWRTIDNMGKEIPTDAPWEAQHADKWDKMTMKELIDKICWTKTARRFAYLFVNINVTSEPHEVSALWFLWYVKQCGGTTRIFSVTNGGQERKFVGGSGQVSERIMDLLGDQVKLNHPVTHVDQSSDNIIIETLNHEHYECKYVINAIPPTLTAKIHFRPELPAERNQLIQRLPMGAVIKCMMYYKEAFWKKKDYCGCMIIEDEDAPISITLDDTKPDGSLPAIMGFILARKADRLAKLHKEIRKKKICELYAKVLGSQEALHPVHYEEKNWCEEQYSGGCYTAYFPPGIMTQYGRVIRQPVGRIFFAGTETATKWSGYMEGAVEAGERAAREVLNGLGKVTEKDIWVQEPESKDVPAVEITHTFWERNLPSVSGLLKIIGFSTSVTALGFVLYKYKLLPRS
Outline: (§1)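 Human MAO-A and MAO-B inhibition, screened first at a test concentration of 10 µM.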

[5] = target: T7, MAO-A (amine oxidase [flavin-containing] A) (Homo sapiens, UniProt P21397); test: Inhibition of human MAO-A at 10 uM relative to control; outline: as §1
T7 sequence (P21397 whole entry): T6 sequence (P21397 whole entry)

[6] = target: T8, Adenosine receptor A2b (Homo sapiens) (UniProt P29275); test: Displacement of [3H]PSB-603 from human adenosine A2B receptor relative to control; design: concentration or dose not given beside the values; settings: concentration not given here
T8 sequence (whole entry): T4 sequence (P29275 whole entry)

Adenosine receptor A1 [7] = target: T9, Adenosine receptor A1 (Rattus norvegicus, UniProt P25099); test: Displacement of [3H]CCPA from adenosine A1 receptor in rat brain cortex; format: tissue-based
T9 sequence (P25099 whole entry): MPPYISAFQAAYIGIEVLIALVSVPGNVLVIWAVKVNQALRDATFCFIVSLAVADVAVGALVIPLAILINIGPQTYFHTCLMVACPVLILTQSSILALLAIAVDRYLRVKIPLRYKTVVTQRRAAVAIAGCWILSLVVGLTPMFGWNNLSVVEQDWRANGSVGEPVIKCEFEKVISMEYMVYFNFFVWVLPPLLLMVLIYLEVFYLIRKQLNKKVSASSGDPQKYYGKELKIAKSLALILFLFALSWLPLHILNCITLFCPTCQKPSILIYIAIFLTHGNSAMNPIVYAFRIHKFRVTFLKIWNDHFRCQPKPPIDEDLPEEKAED
Outline: (§2)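 Radioligand binding to rat A1 receptors in rat brain cortical membrane preparations. Values are given as Ki, or as % inhibition of radioligand binding at the indicated concentration.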

Adenosine receptor A2a = Adenosine receptor A2a (Rattus norvegicus, UniProt P30543); test: Displacement of [3H]MSX-2 from adenosine A2A receptor in rat brain striatum; format: tissue-based
Chain of Adenosine receptor A2a (P30543 whole entry): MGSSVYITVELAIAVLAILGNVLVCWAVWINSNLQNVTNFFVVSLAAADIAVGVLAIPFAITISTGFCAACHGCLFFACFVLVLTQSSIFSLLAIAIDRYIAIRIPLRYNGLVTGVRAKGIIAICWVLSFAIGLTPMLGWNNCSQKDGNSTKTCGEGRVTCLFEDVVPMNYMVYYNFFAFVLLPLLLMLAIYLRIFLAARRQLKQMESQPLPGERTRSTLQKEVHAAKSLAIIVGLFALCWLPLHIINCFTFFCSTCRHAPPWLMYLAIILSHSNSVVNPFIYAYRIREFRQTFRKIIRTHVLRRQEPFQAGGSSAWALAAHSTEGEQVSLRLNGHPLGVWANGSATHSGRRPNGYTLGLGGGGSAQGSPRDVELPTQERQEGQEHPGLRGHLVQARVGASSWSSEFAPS

[8] = target: T10, MAO-B (amine oxidase [flavin-containing] B) (Homo sapiens, UniProt P27338); test: Inhibition of human MAO-B at 10 uM relative to control; outline: as §1
T10 sequence (P27338 whole entry): T3 sequence (P27338 whole entry)

[9] = target: T11, Adenosine receptor A1 (Rattus norvegicus) (UniProt P25099); test: Displacement of [3H]CCPA from adenosine A1 receptor in rat brain cortex relative to control; format: tissue-based; design: concentration or dose not given beside the values; settings: concentration not given here; outline: as §2
T11 sequence (whole entry): T9 sequence (P25099 whole entry)

Row | Compound | inhibition [1] [%] | Ki (Adenosine receptor A3) [µM] | IC50 [2] [µM] | Ki (Adenosine receptor A2b) [µM] | Ki (Adenosine receptor A1 [3]) [µM] | IC50 [4] [µM] | inhibition at 10 µM [5] [%] | inhibition [6] [%] | Ki (Adenosine receptor A1 [7]) [µM] | Ki (Adenosine receptor A2a) [µM] | inhibition at 10 µM [8] [%] | inhibition [9] [%]
1 | CCn1c(=O)c2c(nc3n2CCCN3C2CCCCC2)n(CC)c1=O | 37 | > 10 | 3.72 | > 1 | 1.04 | > 10 | -3 | 3 | 0.321 | 1.7 |  | 
2 | Cn1c(=O)c2c(nc3n2CCCN3c2cccc(Cl)c2)n(C)c1=O | 33 | > 10 | 4.96 | > 1 |  | > 10 | 15 | -4 | 4.42 | 3.76 |  | 
3 | CCn1c(=O)c2c(nc3n2CCCN3c2ccc(F)cc2)n(CC)c1=O | 29 | > 10 | 10 | > 1 | 6.65 |  |  | 11 | 0.545 | 1.88 | 48 | 
4 | C#CCn1c(=O)c2c(nc3n2CCCN3CCc2cc(OC)c(OC)c(OC)c2)n(C)c1=O | 5 | > 1 | > 10 | > 1 |  |  |  | -2 | > 10 | 0.723 | 29 | 18
5 | CCn1c(=O)c2c(nc3n2CCCN3c2cccc(OC)c2)n(CC)c1=O |  | 6.8 | 6.39 | > 1 |  | > 10 | 4 | 21 | 1.24 | 5.37 |  | 
6 | Cn1c(=O)c2c(nc3n2CCCN3CC(=O)N2CCN(Cc3ccc(Cl)cc3)CC2)n(C)c1=O | 23 | > 10 | > 10 | > 1 |  |  |  |  | > 1.5 | 9.42 | 30 | -1
7 | CCn1c(=O)c2c(nc3n2CCCN3CCc2ccccc2OC)n(CC)c1=O |  | 3.03 | 3.26 | > 1 | 3.92 | > 10 | 28 | 20 | 0.506 | 1.83 |  | 
8 | C#CCn1c(=O)c2c(nc3n2CCCN3Cc2cccnc2)n(C)c1=O | 4 | > 1 | > 10 | > 0.3 |  |  |  | 1 | 1.83 | 6.22 | 21 | 
9 | CCn1c(=O)c2c(nc3n2CCCN3CCc2cccc(OC)c2)n(CC)c1=O |  | 3.41 | > 10 | > 1 |  |  |  | 29 | > 10 | 2.65 | 33 | 31
10 | C#CCn1c(=O)c2c(nc3n2CCCN3c2cc(OC)cc(OC)c2)n(C)c1=O | 28 | > 1 | > 10 | > 1 | 9.65 |  |  | 9 | 0.228 | 2.04 | 30 | 
11 | C#CCn1c(=O)c2c(nc3n2CCCN3Cc2ccc(OC)cc2)n(C)c1=O |  |  | 10 |  | 10.2 | > 10 | 11 | 7 | 0.555 | 3.03 | 50 | 
12 | C#CCn1c(=O)c2c(nc3n2CCCN3c2ccc(C(C)C)cc2)n(C)c1=O |  |  | 10 | > 1 |  | > 10 | 5 | 17 | 5.22 | 1.48 | 64 | 
13 | Cn1c(=O)c2c(nc3n2CCCN3Cc2ccc(Cl)c(Cl)c2)n(C)c1=O | 30 | > 10 | 0.0629 | > 1 |  | > 10 | 10 | 5 | 4.01 | 3.69 |  | 
14 | Cn1c(=O)c2c(nc(/C=C/c3cccc(Cl)c3)n2C)n(C)c1=O |  |  |  |  |  | > 10 | 23 |  |  |  |  | 
